Experimental data from ChEMBL document CHEMBL1938388, “Design, synthesis and biological evaluation of new naphtalene diimides bearing isothiocyanate functionality” (Eur J Med Chem, 2012).
Calls of active or inactive are those of the source. The rule behind the calls is not given here.

Tests used:
[1] = tested on: Jurkat; test: Cytotoxicity against human Jurkat T cells assessed as decrease in cell viability after 24 hrs by flow cytometric analysis; format: functional, cell-based
Summary of the method: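 Jurkat cultures kept in exponential growth (split every third day to 1 × 10^5 cells/ml) were treated for one cell cycle (24 h) at graded concentrations. Viability was read right after treatment by flow cytometry after 5 min propidium iodide-based stain at room temperature. IC50 was interpolated from the dose-response curve; ≥3 independent experiments, mean ± SEM.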

[2] = tested on: Jurkat; test: Induction of apoptosis in human Jurkat T cells assessed as increase in necrotic cells at 1 uM after 24 hrs by 7-AA staining-based flow cytometric analysis; format: functional, cell-based
[3] = tested on: Jurkat; test: Growth inhibition in human Jurkat T cells assessed as suppression into cell cycle progression at 1 uM after 24 hrs by flow cytometric analysis; format: functional; conditions: read-out: GI
Summary of the method: (§1)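 Jurkat cells were treated 24 h at graded concentrations, and cell growth inhibition was measured by flow cytometry. Mean ± SEM of at least three independent experiments.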

[4] = tested on: Jurkat; test: Ratio IC50 for sulforaphane to compound for human Jurkat T cells; format: functional
[5] = tested on: Jurkat; test: Induction of apoptosis in human Jurkat T cells assessed as decrease in membrane potential at 0.5 uM after 24 hrs by JC-1 staining-based flow cytometric analysis; format: functional; set-up: scale not given: the % may be the effect or the level left
[6] = tested on: Jurkat; test: Induction of apoptosis in human Jurkat T cells assessed as decrease in membrane potential at 0.25 to 0.75 uM after 24 hrs by JC-1 staining-based flow cytometric analysis; format: functional, cell-based
[7] = tested on: Jurkat; test: Cell cycle arrest in human Jurkat T cells assessed as accumulation at G2/M phase at 0.25 to 0.5 uM after 24 hrs by flow cytometric analysis (reference value: 29%); format: functional
Summary of the method: (§2)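 Jurkat cells exposed 24 h to a range of concentrations, fixed in ice-cold ethanol, stained with propidium iodide-containing cell cycle reagent for 30 min at room temperature in the dark; G1, S and G2/M fractions from flow cytometry. Mean ± SEM of four independent experiments.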

[8] = tested on: Jurkat; test: Growth inhibition in human Jurkat T cells assessed as suppression into cell cycle progression at 0.75 uM after 24 hrs by flow cytometric analysis; format: functional; conditions: read-out: GI; summary of the method: as §1
[9] = tested on: Jurkat; test: Cytotoxicity against human Jurkat T cells assessed as necrotic cells at 0.1 to 16 uM after 72 hrs by flow cytometric analysis; format: functional, cell-based
Summary of the method: (§3)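 After 72 h exposure of Jurkat cells, 2 × 10^4 cells were stained with an Annexin V-PE/7-AAD cocktail for 20 min at room temperature in the dark. Necrotic cells were scored by flow cytometry.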

[10] = tested on: Jurkat; test: Cytotoxicity against human Jurkat T cells assessed as necrotic cells at 1 uM after 72 hrs by flow cytometric analysis; format: functional; summary of the method: as §3
[11] = tested on: Jurkat; test: Cell cycle arrest in human Jurkat T cells assessed as accumulation at S phase at 0.25 to 0.5 uM after 24 hrs by flow cytometric analysis (reference value: 21%); format: functional; summary of the method: as §2
[12] = tested on: Jurkat; test: Induction of apoptosis in human Jurkat T cells assessed as decrease in membrane potential at 0.75 uM after 24 hrs by JC-1 staining-based flow cytometric analysis; format: functional; set-up: scale not given: the % may be the effect or the level left
[13] = tested on: Jurkat; test: Induction of apoptosis in human Jurkat T cells assessed as increase in phosphatidylserine level at 0.25 to 1 uM after 24 hrs by flow cytometric analysis; format: functional, cell-based
[14] = tested on: Jurkat; test: Induction of apoptosis in human Jurkat T cells assessed as increase in phosphatidylserine level after 24 hrs by flow cytometric analysis; format: functional, cell-based
[15] = tested on: Jurkat; test: Growth inhibition in human Jurkat T cells assessed as suppression into cell cycle progression at 2 uM after 24 hrs by flow cytometric analysis; format: functional; summary of the method: as §1
[16] = tested on: Jurkat; test: Induction of apoptosis in human Jurkat T cells assessed as caspase 8 activation after 24 hrs by FAM-LETD-FMK staining-based flow cytometric analysis
[17] = tested on: Jurkat; test: Induction of apoptosis in human Jurkat T cells assessed as caspase 8 activation at 0.25 to 0.75 uM after 24 hrs by FAM-LETD-FMK staining-based flow cytometric analysis
[18] = tested on: Jurkat; test: Induction of apoptosis in human Jurkat T cells assessed as decrease in membrane potential after 24 hrs by JC-1 staining-based flow cytometric analysis; format: functional, cell-based
[19] = tested on: Jurkat; test: Induction of apoptosis in human Jurkat T cells assessed as decrease in membrane potential at 2 uM after 24 hrs by JC-1 staining-based flow cytometric analysis; format: functional; set-up: scale not given: the % may be the effect or the level left
[20] = tested on: Jurkat; test: Induction of apoptosis in human Jurkat T cells assessed as increase in apoptotic cells at 0.75 uM after 24 hrs by 7-AA staining-based flow cytometric analysis relative to sulforaphane
[21] = tested on: Jurkat; test: Cell cycle arrest in human Jurkat T cells assessed as accumulation at G1 phase at 0.25 to 0.5 uM after 24 hrs by flow cytometric analysis (reference value: 56%); format: functional; summary of the method: as §2
[22] = tested on: Jurkat; test: Induction of apoptosis in human Jurkat T cells assessed as caspase 8 activation at 0.25 to 1 uM after 24 hrs by FAM-LETD-FMK staining-based flow cytometric analysis
[23] = tested on: Jurkat; test: Growth inhibition in human Jurkat T cells assessed as suppression into cell cycle progression at 1.5 uM after 24 hrs by flow cytometric analysis; format: functional; conditions: read-out: GI; summary of the method: as §1
[24] = tested on: Jurkat; test: Induction of apoptosis in human Jurkat T cells assessed as decrease in membrane potential at 0.25 to 1 uM after 24 hrs by JC-1 staining-based flow cytometric analysis; format: functional, cell-based
[25] = tested on: Jurkat; test: Induction of apoptosis in human Jurkat T cells assessed as increase in necrotic cells at 1.5 uM after 24 hrs by 7-AA staining-based flow cytometric analysis; format: functional, cell-based
[26] = tested on: Jurkat; test: Induction of apoptosis in human Jurkat T cells assessed as increase in phosphatidylserine level at 0.25 to 1.5 uM after 24 hrs by flow cytometric analysis; format: functional, cell-based
[27] = tested on: Jurkat; test: Cell cycle arrest in human Jurkat T cells assessed as accumulation at G2/M phase at 0.25 to 0.5 uM after 24 hrs by flow cytometric analysis; format: functional, cell-based; summary of the method: as §2
[28] = tested on: Jurkat; test: Growth inhibition in human Jurkat T cells assessed as suppression into cell cycle progression at 3 uM after 24 hrs by flow cytometric analysis; format: functional; conditions: read-out: GI; summary of the method: as §1
[29] = tested on: Jurkat; test: Cell cycle arrest in human Jurkat T cells assessed as accumulation at G1 phase at 0.25 to 0.5 uM after 24 hrs by flow cytometric analysis (reference value: 58%); format: functional; summary of the method: as §2
[30] = tested on: Jurkat; test: Cell cycle arrest in human Jurkat T cells assessed as accumulation at S phase at 0.25 to 0.5 uM after 24 hrs by flow cytometric analysis; format: functional, cell-based; summary of the method: as §2
[31] = tested on: Jurkat; test: Induction of apoptosis in human Jurkat T cells assessed as increase in phosphatidylserine level at 2 uM after 24 hrs by flow cytometric analysis; format: functional, cell-based
Summary of the method: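 Jurkat T leukemia cells were exposed for 24 h. Aliquots of 2 × 10^4 cells were then stained with Guava Nexin Reagent, which contains Annexin V-PE for phosphatidylserine exposure and 7-AAD for membrane-permeable, necrotic cells. Staining ran 20 min at room temperature in the dark, followed by flow cytometry. Data are mean ± SEM of at least three independent experiments. Friedman test, Dunn's post test.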

[32] = tested on: Jurkat; test: Cell cycle arrest in human Jurkat T cells assessed as accumulation at G2/M phase at 0.5 to 1 uM after 24 hrs by flow cytometric analysis; format: functional, cell-based; summary of the method: as §2
[33] = tested on: Jurkat; test: Induction of apoptosis in human Jurkat T cells assessed as increase in phosphatidylserine level at 0.5 to 4 uM after 24 hrs by flow cytometric analysis; format: functional, cell-based
[34] = tested on: Jurkat; test: Induction of apoptosis in human Jurkat T cells assessed as decrease in membrane potential at 0.5 to 2 uM after 24 hrs by JC-1 staining-based flow cytometric analysis; format: functional, cell-based
[35] = tested on: Jurkat; test: Cell cycle arrest in human Jurkat T cells assessed as accumulation at G1 phase at 0.5 to 1 uM after 24 hrs by flow cytometric analysis (reference value: 63%); format: functional; summary of the method: as §2
[36] = tested on: Jurkat; test: Cell cycle arrest in human Jurkat T cells assessed as accumulation at S phase at 0.5 to 1 uM after 24 hrs by flow cytometric analysis (reference value: 20%); format: functional; summary of the method: as §2
[37] = tested on: Jurkat; test: Induction of apoptosis in human Jurkat T cells assessed as caspase 8 activation at 0.5 to 2 uM after 24 hrs by FAM-LETD-FMK staining-based flow cytometric analysis
[38] = tested on: Jurkat; test: Growth inhibition in human Jurkat T cells assessed as suppression into cell cycle progression at 8 uM after 24 hrs by flow cytometric analysis; format: functional; conditions: read-out: GI; summary of the method: as §1
[39] = tested on: Jurkat; test: Induction of apoptosis in human Jurkat T cells assessed as increase in necrotic cells at 4 uM after 24 hrs by 7-AA staining-based flow cytometric analysis; format: functional, cell-based
[40] = tested on: Jurkat; test: Induction of apoptosis in human Jurkat T cells assessed as decrease in membrane potential at 1 uM after 24 hrs by JC-1 staining-based flow cytometric analysis; format: functional; set-up: scale not given: the % may be the effect or the level left
[41] = tested on: Jurkat; test: Growth inhibition in human Jurkat T cells assessed as suppression into cell cycle progression at 4 uM after 24 hrs by flow cytometric analysis; format: functional; conditions: read-out: GI; summary of the method: as §1

| SMILES | IC50 [1] [nM] | inhibition of growth at 1 µM [3] [%] | Ratio IC50 [4] | Activity [5] [%] | Activity [9] | Activity [10] [%] | Activity [1] | Activity [12] [%] | Activity [14] | Activity [16] | Activity [18] | Activity [19] [%] | also measured |
| --- | --- | --- | --- | --- | --- | --- | --- | --- | --- | --- | --- | --- | --- |
| C[S+]([O-])CCCCN=C=S (stereo unspecified) [SULFORAPHANE] | 15000 | – | – | – | – | – | – | – | – | – | – | – | – |
| O=C1c2ccc3c4c(ccc(c24)C(=O)N1CCCN=C=S)C(=O)N(CCCN=C=S)C3=O | 430 | 65 | 35 | 47.1 | Active | 100 | Dose-dependent effect | 100 | Dose-dependent effect | Dose-dependent effect | Dose-dependent effect | 100 | Activity [2]: Active; Activity [6]: Active; Activity [7]: 22%; inhibition of growth at 0.75 µM [8]: 30%; Activity [11]: 13%; Activity [13]: Active; growth inhibition (GI) [15]: Active; Activity [17]: 68%; fold change (FC) [20]: 40; Activity [21]: 68% |
| O=C1c2ccc3c4c(ccc(c24)C(=O)N1CCN=C=S)C(=O)N(CCN=C=S)C3=O | 890 | 40 | 17 | 50.6 | Active | 100 | Dose-dependent effect | 100 | Dose-dependent effect | Dose-dependent effect | Dose-dependent effect | 100 | Activity [22]: 66%; inhibition of growth at 1.5 µM [23]: 58%; Activity [24]: Active; Activity [25]: Active; Activity [26]: Active; Activity [27]: Active; inhibition of growth at 3 µM [28]: 94%; Activity [29]: 68%; Activity [30]: Active |
| CC[C@@]1(O)C(=O)OCc2c1cc1n(c2=O)Cc2cc3ccccc3nc2-1 | – | – | – | – | – | – | – | – | – | – | – | – | Activity [31]: Active |
| CN(C)CCN1C(=O)c2ccc3c4c(ccc(c24)C1=O)C(=O)N(CCN=C=S)C3=O | 1910 | – | 8 | – | Active | 100 | Dose-dependent effect | 100 | Dose-dependent effect | Dose-dependent effect | Dose-dependent effect | 100 | Activity [32]: inactive; Activity [33]: Active; Activity [34]: Active; Activity [35]: 68%; Activity [36]: 15%; Activity [37]: 56%; inhibition of growth at 8 µM [38]: 90%; inhibition of growth at 2 µM ([15]; read-out: GI): 30%; Activity [39]: Active; Activity [40]: 53%; inhibition of growth at 4 µM [41]: 40% |
